Tests used:
endogenous GYF2 = assay: Pull-down of GYF2 by tagged 4EHP in HEK293T cells; type: binding, human; settings: Western blot
Summary of the method: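 Streptavidin pull-downs used HEK293T lysates containing RNase A and expressed V5-SBP-4EHP, wild type or mutants. V5-SBP-MBP was the negative control. Inputs (1–1.5%) and bound fractions (up to 30% for GYF2) were analysed by Western blot with anti-V5 and anti-GYF2 antibodies, using ECL detection.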

endogenous GYF1 = assay: Pull-down of GYF1 by tagged 4EHP in HEK293T cells; type: binding, human; settings: V5-SBP-4EHP, Western blot

B1: 4EHP RE-LL: 4EHP R103L, E149L; auxiliary surface mutant (protein)
chain: MNNKFDALKDDDSGDHDQNEENSTQKDGEKEKTERDKNQSSSKRKAVVPGPAEHPLQYNYTFWYSRRTPGRPTSSQSYEQNIKQIGTFASVEQFWRFYSHMVLPGDLTGHSDFHLFKEGIKPMWEDDANKNGGKWIIRLRKGLASRCWLNLILAMLGEQFMVGEEICGAVVSVRFQEDIISIWNKTASDQATTARIRDTLRRVLNLPPNTIMEYKTHTDSIKMPGRLGPQRLLFQNLWKPRLNVP
binding to endogenous GYF2 (endogenous GYF2): strongly reduced binding to endogenous GYF2 | binding to endogenous GYF1 (endogenous GYF1): disrupted binding to endogenous GYF1
